From ChEMBL document CHEMBL1152672, “Side chain azasteroids and thiasteroids as sterol methyltransferase inhibitors in ergosterol biosynthesis” (2009)
In brackets after ≈: the same amount, converted by molar mass. Blank lines part the entries; values can stand above or below the compound they belong to.

Tests used:
[1] = target: T1, Sterol 24-C-methyltransferase (Yarrowia lipolytica) (UniProt Q6C2D9); experiment: Inhibition of Yarrowia lipolytica 24-SMT assessed as dehydroergosterol-3-trimethylsilyl derivative at 0.1 ug/mL after 48 hrs by GC-MS analysis relative to untreated control; set-up: scale not given: the % may be the effect or the level left
T1 sequence (whole entry): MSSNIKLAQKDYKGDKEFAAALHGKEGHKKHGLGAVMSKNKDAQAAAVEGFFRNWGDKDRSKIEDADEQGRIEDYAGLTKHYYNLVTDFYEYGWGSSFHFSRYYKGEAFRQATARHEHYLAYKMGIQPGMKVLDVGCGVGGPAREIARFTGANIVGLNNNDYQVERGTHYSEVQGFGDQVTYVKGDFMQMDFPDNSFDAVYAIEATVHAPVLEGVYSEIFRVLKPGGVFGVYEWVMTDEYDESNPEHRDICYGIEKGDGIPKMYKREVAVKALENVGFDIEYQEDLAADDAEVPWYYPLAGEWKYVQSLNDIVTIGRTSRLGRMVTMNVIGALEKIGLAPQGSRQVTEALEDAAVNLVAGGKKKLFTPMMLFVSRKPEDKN
In short: (§1)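 Whole-cell sterol profiling. Y. lipolytica at 50,000 CFU/mL was exposed to compounds added from ethanol for 48 ± 2 h at 28 °C, and the MIC/2 and/or MIC/4 wells were used. Cells were pelleted and PBS-washed, then saponified in 1 M NaOH at 70 °C for 1 h. Sterols were extracted into TBME with a cholesterol internal standard and silylated to TMS ethers. GC-MS full scan, with each sterol given as % of total integrated quantifier-ion area.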

[2] = target: T1, Sterol 24-C-methyltransferase (Yarrowia lipolytica); experiment: Inhibition of Yarrowia lipolytica 24-SMT assessed as 5-dehydroepisterol-3-trimethylsilyl derivative at 0.1 ug/mL after 48 hrs by GC-MS analysis relative to untreated control; set-up: scale not given: the % may be the effect or the level left; in short: as §1
Yarrowia lipolytica = experiment: Antimicrobial activity against Yarrowia lipolytica after 48 hrs; type: functional
In short: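 Broth dilution MIC per DIN 58940-84. Log-phase Y. lipolytica in yeast extract/peptone/glucose medium, counted against a 0.5 McFarland standard (A570) and seeded at 50,000 CFU/mL in 2 mL wells. Compounds added from ethanol; final concentrations 2 to 0.06125 µg/mL unless otherwise stated. Plates incubated 48 ± 2 h at 28 °C. MIC is the lowest concentration with no visible growth.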

[3] = target: T1, Sterol 24-C-methyltransferase (Yarrowia lipolytica); experiment: Inhibition of Yarrowia lipolytica 24-SMT assessed as zymosterol-3-trimethylsilyl derivative level at 0.1 ug/mL after 48 hrs by GC-MS analysis relative to untreated control; set-up: scale not given: the % may be the effect or the level left; in short: as §1
[4] = target: T1, Sterol 24-C-methyltransferase (Yarrowia lipolytica); experiment: Inhibition of Yarrowia lipolytica 24-SMT assessed as cholesta-5,7,24-trien-3-trimethylsilyl derivative at 0.1 ug/mL after 48 hrs by GC-MS analysis relative to untreated control; set-up: scale not given: the % may be the effect or the level left; in short: as §1
[5] = target: T1, Sterol 24-C-methyltransferase (Yarrowia lipolytica); experiment: Inhibition of Yarrowia lipolytica 24-SMT assessed as cholesta-7,24-dien-3-trimethylsilyl derivative at 0.1 ug/mL after 48 hrs by GC-MS analysis relative to untreated control; set-up: scale not given: the % may be the effect or the level left; in short: as §1
[6] = target: T1, Sterol 24-C-methyltransferase (Yarrowia lipolytica); experiment: Inhibition of Yarrowia lipolytica 24-SMT assessed as lanosterol-3-trimethylsilyl derivative at 0.1 ug/mL after 48 hrs by GC-MS analysis relative to untreated control; set-up: scale not given: the % may be the effect or the level left; in short: as §1
[7] = target: T1, Sterol 24-C-methyltransferase (Yarrowia lipolytica); experiment: Inhibition of Yarrowia lipolytica 24-SMT assessed as cholesta-7,24-dien-3-trimethylsilyl derivative at 0.2 ug/mL after 48 hrs by GC-MS analysis relative to untreated control; set-up: scale not given: the % may be the effect or the level left; in short: as §1
[8] = target: T1, Sterol 24-C-methyltransferase (Yarrowia lipolytica); experiment: Inhibition of Yarrowia lipolytica 24-SMT assessed as dehydroergosterol-3-trimethylsilyl derivative at 0.2 ug/mL after 48 hrs by GC-MS analysis relative to untreated control; set-up: scale not given: the % may be the effect or the level left; in short: as §1
[9] = target: T1, Sterol 24-C-methyltransferase (Yarrowia lipolytica); experiment: Inhibition of Yarrowia lipolytica 24-SMT assessed as 5-dehydroepisterol-3-trimethylsilyl derivative at 0.2 ug/mL after 48 hrs by GC-MS analysis relative to untreated control; set-up: scale not given: the % may be the effect or the level left; in short: as §1
[10] = target: T1, Sterol 24-C-methyltransferase (Yarrowia lipolytica); experiment: Inhibition of Yarrowia lipolytica 24-SMT assessed as ergosterol-3-trimethylsilyl derivative level at 0.2 ug/mL after 48 hrs by GC-MS analysis relative to untreated control; set-up: scale not given: the % may be the effect or the level left; in short: as §1
[11] = target: T1, Sterol 24-C-methyltransferase (Yarrowia lipolytica); experiment: Inhibition of Yarrowia lipolytica 24-SMT assessed as cholesta-5,7,24-trien-3-trimethylsilyl derivative at 0.2 ug/mL after 48 hrs by GC-MS analysis relative to untreated control; set-up: scale not given: the % may be the effect or the level left; in short: as §1
[12] = target: T1, Sterol 24-C-methyltransferase (Yarrowia lipolytica); experiment: Inhibition of Yarrowia lipolytica 24-SMT assessed as 5-dehydroepisterol-3-trimethylsilyl derivative at 2 ug/mL after 48 hrs by GC-MS analysis relative to untreated control; set-up: scale not given: the % may be the effect or the level left; in short: as §1
[13] = target: T1, Sterol 24-C-methyltransferase (Yarrowia lipolytica); experiment: Inhibition of Yarrowia lipolytica 24-SMT assessed as cholesta-7,24-dien-3-trimethylsilyl derivative at 2 ug/mL after 48 hrs by GC-MS analysis relative to untreated control; set-up: scale not given: the % may be the effect or the level left; in short: as §1
[14] = target: T1, Sterol 24-C-methyltransferase (Yarrowia lipolytica); experiment: Inhibition of Yarrowia lipolytica 24-SMT assessed as dehydroergosterol-3-trimethylsilyl derivative at 2 ug/mL after 48 hrs by GC-MS analysis relative to untreated control; set-up: scale not given: the % may be the effect or the level left; in short: as §1
[15] = target: T1, Sterol 24-C-methyltransferase (Yarrowia lipolytica); experiment: Inhibition of Yarrowia lipolytica 24-SMT assessed as cholesta-5,7,24-trien-3-trimethylsilyl derivative at 2 ug/mL after 48 hrs by GC-MS analysis relative to untreated control; set-up: scale not given: the % may be the effect or the level left; in short: as §1
[16] = target: T1, Sterol 24-C-methyltransferase (Yarrowia lipolytica); experiment: Inhibition of Yarrowia lipolytica 24-SMT assessed as lanosterol-3-trimethylsilyl derivative at 0.2 ug/mL after 48 hrs by GC-MS analysis relative to untreated control; set-up: scale not given: the % may be the effect or the level left; in short: as §1
[17] = target: T1, Sterol 24-C-methyltransferase (Yarrowia lipolytica); experiment: Inhibition of Yarrowia lipolytica 24-SMT assessed as zymosterol-3-trimethylsilyl derivative level at 0.2 ug/mL after 48 hrs by GC-MS analysis relative to untreated control; set-up: scale not given: the % may be the effect or the level left; in short: as §1
[18] = target: T1, Sterol 24-C-methyltransferase (Yarrowia lipolytica); experiment: Inhibition of Yarrowia lipolytica 24-SMT assessed as zymosterol-3-trimethylsilyl derivative level at 2 ug/mL after 48 hrs by GC-MS analysis relative to untreated control; set-up: scale not given: the % may be the effect or the level left; in short: as §1
[19] = target: T1, Sterol 24-C-methyltransferase (Yarrowia lipolytica); experiment: Inhibition of Yarrowia lipolytica 24-SMT assessed as dehydroergosterol-3-trimethylsilyl derivative at 0.06 ug/mL after 48 hrs by GC-MS analysis relative to untreated control; set-up: scale not given: the % may be the effect or the level left; in short: as §1
[20] = target: T1, Sterol 24-C-methyltransferase (Yarrowia lipolytica); experiment: Inhibition of Yarrowia lipolytica 24-SMT assessed as cholesta-7,24-dien-3-trimethylsilyl derivative at 0.06 ug/mL after 48 hrs by GC-MS analysis relative to untreated control; set-up: scale not given: the % may be the effect or the level left; in short: as §1
[21] = target: T1, Sterol 24-C-methyltransferase (Yarrowia lipolytica); experiment: Inhibition of Yarrowia lipolytica 24-SMT assessed as 5-dehydroepisterol-3-trimethylsilyl derivative at 0.06 ug/mL after 48 hrs by GC-MS analysis relative to untreated control; set-up: scale not given: the % may be the effect or the level left; in short: as §1
[22] = target: T1, Sterol 24-C-methyltransferase (Yarrowia lipolytica); experiment: Inhibition of Yarrowia lipolytica 24-sterol C-methyltransferase assessed as ergosterol-3-trimethylsilyl derivative level at 0.06 ug/mL after 48 hrs by GC-MS analysis relative to untreated control; set-up: scale not given: the % may be the effect or the level left; in short: as §1
[23] = target: T1, Sterol 24-C-methyltransferase (Yarrowia lipolytica); experiment: Inhibition of Yarrowia lipolytica 24-SMT assessed as cholesta-5,7,24-trien-3-trimethylsilyl derivative at 0.06 ug/mL after 48 hrs by GC-MS analysis relative to untreated control; set-up: scale not given: the % may be the effect or the level left; in short: as §1
[24] = target: T1, Sterol 24-C-methyltransferase (Yarrowia lipolytica); experiment: Inhibition of Yarrowia lipolytica 24-SMT assessed as 5-dehydroepisterol-3-trimethylsilyl derivative at 1 ug/mL after 48 hrs by GC-MS analysis relative to untreated control; set-up: scale not given: the % may be the effect or the level left; in short: as §1
[25] = target: T1, Sterol 24-C-methyltransferase (Yarrowia lipolytica); experiment: Inhibition of Yarrowia lipolytica 24-SMT assessed as dehydroergosterol-3-trimethylsilyl derivative at 1 ug/mL after 48 hrs by GC-MS analysis relative to untreated control; set-up: scale not given: the % may be the effect or the level left; in short: as §1
[26] = target: T1, Sterol 24-C-methyltransferase (Yarrowia lipolytica); experiment: Inhibition of Yarrowia lipolytica 24-sterol C-methyltransferase assessed as cholesta-5,7,24-trien-3-trimethylsilyl derivative at 1 ug/mL after 48 hrs by GC-MS analysis relative to untreated control; set-up: scale not given: the % may be the effect or the level left; in short: as §1
[27] = target: T1, Sterol 24-C-methyltransferase (Yarrowia lipolytica); experiment: Inhibition of Yarrowia lipolytica 24-SMT assessed as cholesta-7,24-dien-3-trimethylsilyl derivative at 1 ug/mL after 48 hrs by GC-MS analysis relative to untreated control; set-up: scale not given: the % may be the effect or the level left; in short: as §1

- Activity [1]: 47.3%
- Activity [2]: 3.7%
- MIC (Yarrowia lipolytica): 0.25 µg/mL (≈ 0.669 µM)
- Activity [3]: 0.5%
- Activity [4]: 48.5%
SMILES: CCCNC[C@@H](C)[C@H]1CC[C@H]2C3=CC[C@H]4C[C@@H](O)CC[C@]4(C)[C@H]3CC[C@]12C

- Activity [1]: 47.6%
- Activity [5]: 3.1%
- Activity [2]: 4.4%
- Activity [6]: 0.3%
- MIC (Yarrowia lipolytica): 0.25 µg/mL (≈ 0.645 µM)
- Activity [3]: 1.2%
- Activity [4]: 43.3%
SMILES: CC(C)CNC[C@@H](C)[C@H]1CC[C@H]2C3=CC[C@H]4C[C@@H](O)CC[C@]4(C)[C@H]3CC[C@]12C

- Activity [7]: 3.6%
- Activity [8]: 64.7%
- Activity [9]: 2.8%
- MIC (Yarrowia lipolytica): 2 µg/mL (≈ 5.56 µM)
- Activity [10]: 3.4%
- Activity [11]: 25.5%
SMILES: CCNC[C@@H](C)[C@H]1CC[C@H]2C3=CC[C@H]4C[C@@H](O)CC[C@]4(C)[C@H]3CC[C@]12C

- Activity [12]: 1%
- Activity [13]: 3.5%
- Activity [14]: 7.8%
- MIC (Yarrowia lipolytica): > 2 µg/mL
- Activity [15]: 87.5%
SMILES: CCCC[S+](C)C[C@@H](C)[C@H]1CC[C@H]2C3=CC[C@H]4C[C@@H](O)CC[C@]4(C)[C@H]3CC[C@]12C.[I-] (mixture of isomers)

- Activity [7]: 5.6%
- Activity [8]: 37.4%
- Activity [9]: 4.2%
- Activity [16]: 0.4%
- MIC (Yarrowia lipolytica): 0.5 µg/mL (≈ 1.24 µM)
- Activity [17]: 4.2%
- Activity [11]: 48.2%
SMILES: CCCCN(C)C[C@@H](C)[C@H]1CC[C@H]2C3=CC[C@H]4C[C@@H](O)CC[C@]4(C)[C@H]3CC[C@]12C

- Activity [12]: 2.6%
- Activity [14]: 55.4%
- MIC (Yarrowia lipolytica): > 2 µg/mL
- Activity [18]: 1.6%
- Activity [15]: 40.4%
SMILES: CNC[C@@H](C)[C@H]1CC[C@H]2C3=CC[C@H]4C[C@@H](O)CC[C@]4(C)[C@H]3CC[C@]12C

- Activity [19]: 25.9%
- Activity [20]: 5.4%
- Activity [21]: 2.9%
- MIC (Yarrowia lipolytica): 0.25 µg/mL (≈ 0.645 µM)
- Activity [22]: 5%
- Activity [23]: 60.8%
SMILES: CCCNCC[C@@H](C)[C@H]1CC[C@H]2C3=CC[C@H]4C[C@@H](O)CC[C@]4(C)[C@H]3CC[C@]12C

- Activity [24]: 3.1%
- Activity [25]: 24.3%
- MIC (Yarrowia lipolytica): > 2 µg/mL
- Activity [26]: 68%
- Activity [27]: 4.5%
SMILES: C[C@H](CNCCN(C)C)[C@H]1CC[C@H]2C3=CC[C@H]4C[C@@H](O)CC[C@]4(C)[C@H]3CC[C@]12C
